Tested on: MS2 coat protein
Assay: apparent Kd, MS2 coat protein; higher = weaker binding; RNA-MaP array; FMN 200 µM where present
Procedure, shortened: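 Green signal from SNAP-549-labelled MS2 coat protein was normalised to red-channel RNA signal and to the median Fmax of control clusters. The protein was titrated from 0.7 or 1.5 nM, doubling to 3 µM, without and then with constant ligand, over designs transcribed by stalled E. coli RNA polymerase on Illumina sequencing-chip clusters, in 100 mM Tris-HCl pH 7.5, 80 mM KCl, 4 mM MgCl2, BSA, DTT, yeast tRNA and Tween-20. The apparent Kd is the median of filtered per-cluster binding-curve fits.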

[1] = designed as: OFF switch for flavin mononucleotide, no ligand
[2] = ligand present: flavin mononucleotide, designed as: OFF switch for flavin mononucleotide
[3] = designed as: ON switch for flavin mononucleotide, no ligand
[4] = ligand present: flavin mononucleotide, designed as: ON switch for flavin mononucleotide

## CUCGAGUUAGGAUAUUGAACGUAACAAGCGGGAACUCCCGCCAAGAAGGAACAUGAGGAUCACCCAUGUGAAAC
[1]
  apparent Kd: 21 nM
[2]
  apparent Kd: 21.3 nM

## CUCGGACAUGAGGAUCACCCAUGUGAGGAUAUGAUGCGAUCGUCGAAAGACGAUAGCAUCAGAAGGUACAAAUG
[1]
  apparent Kd: 52 nM
[2]
  apparent Kd: 42.9 nM

## CUCGGACAUGAGGAUCACCCAUGUGAGGAUAUGGUGCUAUCGUCAUUAGACGAUUGCGUUAGAAGGCACAAAUG
[1]
  apparent Kd: 41.5 nM
[2]
  apparent Kd: 54.6 nM

## CUCGUGUCGGAGGAUAUCCAGCGCGAAAAUAAAGGAGAAGGCCGCACAUGAGGAUCACCCAUGUAACAUGGUCC
[1]
  apparent Kd: 56.2 nM
[2]
  apparent Kd: 76.4 nM

## CUCGUUAUGUUAGGAUAUGAUGCAUCCCGAUAAUCAGAAGGAACAUGAGGAUCACCCAUGUGACAUUUGGUGAAAACAAGCCAA
[1]
  apparent Kd: 6.35 nM
[2]
  apparent Kd: 7.87 nM

## CUCUUGUCAGGAUAUACGUACGCUUCGGCGGCGAGGAUCAUGUAGAAGGGACAUGAGGAUCACCCAUGUUAGAC
[1]
  apparent Kd: 41.6 nM
[2]
  apparent Kd: 44 nM

## CUCUUGUCAGGAUAUCUUACAUAACAAUCGUAGUUACCAUUGGAGAAGGGACAUGAGGAUCACCCAUGUUAGCC
[1]
  apparent Kd: 23.8 nM
[2]
  apparent Kd: 46.5 nM

## CUCUUGUGAGGAUAUCGAAGAAAAGAAAAGAAAGAAAAGAACGAGAAGGCACAUGAGGAUCACCCAUGUAAGAA
[1]
  apparent Kd: 57.2 nM
[2]
  apparent Kd: 171 nM

## CUGAAUAGAGGAUAUUGUACUGCUGACAUGAGGAUCACCCAUGUAUGUUAACUCGGCCGUCGAGAAGGCUAACAUA
[1]
  apparent Kd: 42.8 nM
[2]
  apparent Kd: 26.7 nM

## CUGAGCAAUCAAGGAUAUCACGUCGAUUAGACGUGAGAAGGUGAUCAUUACAUGAGGAUCACCCAUGUAUUACAUGGAGCUCAG
[3]
  apparent Kd: 1370 nM
[4]
  apparent Kd: 365 nM

## CUGAGCAAUGUAGGAUAUCGACUGGAAUACAGUCGAGAAGGACAUGAGGAUCACCCAUGUCAAUGAGUGAAUAAUAAAGCUCAG
[1]
  apparent Kd: 20.7 nM
[2]
  apparent Kd: 118 nM

## CUGAGCUGAGGAUAUACAUGAGGAUCACCCAUGUGUUCCAGCUUGCGUACAGGCAGAUGUAGAAGGCAGUUCGG
[1]
  apparent Kd: 41.4 nM
[2]
  apparent Kd: 102 nM

## CUGAGCUGAGGAUAUACAUGAGGAUCACCCAUGUUAAGCAGCUAGCGUAAAAGCAGAUGUAGAAGGCAGUUCGG
[1]
  apparent Kd: 18.9 nM
[2]
  apparent Kd: 20.3 nM

## CUGAGGUCAGGAUAUGCAUGGCGGGACUUGCGUCGUGGCGUGCAGAAGGGACAUGAGGAUCACCCAUGUGGAGA
[1]
  apparent Kd: 88.5 nM
[2]
  apparent Kd: 203 nM

## CUGAUGUCAGGAUAUCAGAAAAGGUGCGAGGACGCACCAAAUGAGAAGGGACAUGAGGAUCACCCAUGUAAAAC
[1]
  apparent Kd: 22.3 nM
[2]
  apparent Kd: 139 nM

## CUGAUGUCAGGAUAUCGGUGGCUCACUUGUGUGUGCCAGACCGAGAAGGGACAUGAGGAUCACCCAUGUUUUUA
[1]
  apparent Kd: 86.1 nM
[2]
  apparent Kd: 370 nM

## CUGAUGUGAGGAUAUCGGGCUACAGCCCUGCUGCUAGCAAACGAGAAGGCACAUGAGGAUCACCCAUGUAAGAA
[1]
  apparent Kd: 24 nM
[2]
  apparent Kd: 28.6 nM

## CUGCUUCCCAGUAUGGGUAUUUUUACAGAAGGCCAGGCACAUGAGGAUCACCCAUGUCAAGUUUUGGAGGAUAUGUUAUUGUCG
[3]
  apparent Kd: 8.53 nM
[4]
  apparent Kd: 4.72 nM

## CUGGUUGUCGAGGAUAUGCACCGGCUCGCUGACGCAGAAGGCGACACAUGAGGAUCACCCAUGUCGGUUCGCGA
[1]
  apparent Kd: 15.6 nM
[2]
  apparent Kd: 31.3 nM

## CUGUGACGGUGCGCAAGUGGACGGAGAAGGGACACAUGAGGAUCACCCAUGUGAGCCUGCUAUUGUCAGGAUAUCCGUUCGUAC
[1]
  apparent Kd: 8.69 nM
[2]
  apparent Kd: 13.8 nM

## CUGUGGGCCAUAGGAUAUGCGCAGAAUUAGCAAGCAGAAGGGUGGAUCGUACAAUAAUAACUACAUGAGGAUCACCCAUGUGCU
[3]
  apparent Kd: 360 nM
[4]
  apparent Kd: 39.6 nM

## CUGUGUAAAGGAUAUACAUGAGGAUCACCCAUGUGAUGUCCAAACCUGAACGGUUCGUGUAGAAGGUUGCUCUU
[1]
  apparent Kd: 20.9 nM
[2]
  apparent Kd: 19 nM

## CUGUUACAUGAGGAUCACCCAUGUGAGGAUAUGGUUCGGUACUGUCCUGUCGCGUACUCCAGAAGGCACGUGUC
[1]
  apparent Kd: 29.4 nM
[2]
  apparent Kd: 29.9 nM

## CUGUUAUAGGUCCAUUUUAACAACAUGAGGAUCACCCAUGUGCAGGAUAUCGUGUUAAUUUUCAUCGAGAAGGGCAUAGUCACG
[1]
  apparent Kd: 27.2 nM
[2]
  apparent Kd: 58.4 nM

## CUGUUGUGGUGCUGCUUGGCUUGGAGAGAAGGGUGAUUCACAUGAGGAUCACCCAUGUAGGACUUACAGGAUAUUUCCGGGUCU
[3]
  apparent Kd: 17.8 nM
[4]
  apparent Kd: 18.8 nM

## CUUAAACAUGAGGAUCACCCAUGUCAGGAUAUGAUACUAUGUACUUCGGUACAUAGUAUCAGAAGGGAUAUGAA
[1]
  apparent Kd: 49 nM
[2]
  apparent Kd: 64.8 nM

## CUUAGACAUGAGGAUCACCCAUGUGAGGAUAUGAUGCGAUCGUCGAAAGACGAUAGCAUCAGAAGGCACAUAUG
[1]
  apparent Kd: 132 nM
[2]
  apparent Kd: 301 nM

## CUUAGACAUGAGGAUCACCCAUGUGAGGAUAUGAUGCGAUCGUGCUGACAUGAUCGCAUCAGAAGGCACAAAUG
[1]
  apparent Kd: 141 nM
[2]
  apparent Kd: 173 nM

## CUUCAGUCAGGAUAUCUGCACGCUGGUGAGACCGGACGGAAGGAGAAGGGACAUGAGGAUCACCCAUGUAAAGC
[1]
  apparent Kd: 14 nM
[2]
  apparent Kd: 17.5 nM

## CUUCAGUCAGGAUAUGUUAAUCUCGCCACUCGGCGAACCGGACAGAAGGGACAUGAGGAUCACCCAUGUUAAAA
[1]
  apparent Kd: 34.7 nM
[2]
  apparent Kd: 19.7 nM

## CUUCGACAUGAGGAUCACCCAUGUCAGGAUAUUGUUUAUCUGGUGUUGUCCAGAUAUGCAAGAAGGGAUGUGUG
[1]
  apparent Kd: 38.4 nM
[2]
  apparent Kd: 38.1 nM

## CUUCGUAUAGAGGAUAUAGGAUACCUCGGUGUCCUAGAAGGCUGUACAUGAGGAUCACCCAUGUACUUCAGAUC
[1]
  apparent Kd: 11.6 nM
[2]
  apparent Kd: 16 nM

## CUUCGUGAUGCAGGAUAUGUUUGCUUUUUGCGCACAGAAGGGCAUCACAUGAGGAUCACCCAUGUGAGUAGAAAACCGUGGAAA
[1]
  apparent Kd: 14.1 nM
[2]
  apparent Kd: 79.3 nM

## CUUCUGUAAGGAUAUGUAUGCUCCUGGUAUGUCGCGAGGAGACAGAAGGUACAUGAGGAUCACCCAUGUGGGCG
[1]
  apparent Kd: 168 nM
[2]
  apparent Kd: 304 nM

## CUUCUGUGAGGAUAUGUGAACCCGUGCCGAAAGGAUGGGAAACAGAAGGCACAUGAGGAUCACCCAUGUAAAAU
[1]
  apparent Kd: 35.3 nM
[2]
  apparent Kd: 179 nM

## CUUGUGUUAGGAUAUGCGCCCUGCAGAAGCAGGGCCAGAGAGCAGAAGGAACAUGAGGAUCACCCAUGUGUGAC
[1]
  apparent Kd: 65.5 nM
[2]
  apparent Kd: 53.7 nM

## CUUGUUUAUGUGAGGAUAUACUGUUAGUAAUGUUUGUAGAAGGUACAUGAGGAUCACCCAUGUUUAUUUCCUUU
[1]
  apparent Kd: 14.2 nM
[2]
  apparent Kd: 13.1 nM

## CUUGUUUAUGUGAGGAUAUACUGUUAGUAAUGUUUGUAGAAGGUACAUGAGGAUCACCCAUGUUUAUUUUUUUU
[1]
  apparent Kd: 20.5 nM
[2]
  apparent Kd: 19.7 nM

## CUUUAGUGAGGAUAUCAGUAGUAAUACAAUAGUAUUACUGCUGAGAAGGCACAUGAGGAUCACCCAUGUUCCUC
[1]
  apparent Kd: 38.1 nM
[2]
  apparent Kd: 169 nM

## CUUUCGUGAGGAUAUGAAACUUCGAUCGUGAGAUCGAGGCUACAGAAGGCACAUGAGGAUCACCCAUGUUCCUC
[1]
  apparent Kd: 34.6 nM
[2]
  apparent Kd: 420 nM

## CUUUCGUGAGGAUAUGUGGCUUCGAUCGUGAGAUCGAGAAAACAGAAGGCACAUGAGGAUCACCCAUGUUCCUC
[1]
  apparent Kd: 41 nM
[2]
  apparent Kd: 515 nM

## CUUUCGUUAGCAGGAUAUGGACAGGCCUGUCCGUAUUGAGUCAGUAACAUGAGGAUCACCCAUGUCCAGAAGGGCUCGAAGGGA
[1]
  apparent Kd: 14.1 nM
[2]
  apparent Kd: 46.6 nM

## CUUUGACAUGAGGAUCACCCAUGUGAGGAUAUGAUGCGAUCGUCGAAAGACGAUAGCAUCAGAAGGCACAUAUG
[1]
  apparent Kd: 85.7 nM
[2]
  apparent Kd: 238 nM

## CUUUUGUGAGGAUAUCAGUAGUAAAAAAAUAAAAUUACUACUUAGAAGGCACAUGAGGAUCACCCAUGUUCCUC
[1]
  apparent Kd: 23.4 nM
[2]
  apparent Kd: 53 nM

## CUUUUGUGAGGAUAUCAGUAGUAAAUAAAUAAAAUUACUACUGAGAAGGCACAUGAGGAUCACCCAUGUUCCUC
[1]
  apparent Kd: 41.2 nM
[2]
  apparent Kd: 305 nM

## CUUUUGUGAGGAUAUCAGUAGUAAUAAUAUAAAAUUACUACUGAGAAGGCACAUGAGGAUCACCCAUGUUCCUC
[1]
  apparent Kd: 37.2 nM
[2]
  apparent Kd: 185 nM

## CUUUUGUGAGGAUAUCAGUAGUAAUACAAUAGUAUUACUACUGAGAAGGCACAUGAGGAUCACCCAUGUUCUUC
[1]
  apparent Kd: 25.5 nM
[2]
  apparent Kd: 68.2 nM

## CUUUUGUGAGGAUAUCAGUAGUAAUACAAUAGUAUUACUACUGAGAAGGCACAUGAGGAUCACCCAUGUUUCUC
[1]
  apparent Kd: 42.4 nM
[2]
  apparent Kd: 121 nM

## CUUUUGUGAGGAUAUCAGUAGUUAAUAAAUAAAAUUACUACUGAGAAGGCACAUGAGGAUCACCCAUGUUCCUC
[1]
  apparent Kd: 37.1 nM
[2]
  apparent Kd: 211 nM

## CUUUUGUGAGGAUAUCAUUAGUAAAAAAAUAAAAUUACUACUGAGAAGGCACAUGAGGAUCACCCAUGUUCCUC
[1]
  apparent Kd: 35.5 nM
[2]
  apparent Kd: 233 nM

## CUUUUGUGAGGAUAUUAGUAGUAAAAAAAUAAAAUUACUACUGAGAAGGCACAUGAGGAUCACCCAUGUUCCUU
[1]
  apparent Kd: 14.8 nM
[2]
  apparent Kd: 39 nM

## CUUUUGUGAGGAUAUUAGUAGUAAAUGAAUAAAAUUACUACUGAGAAGGCACAUGAGGAUCACCCAUGUUCCUC
[1]
  apparent Kd: 44.1 nM
[2]
  apparent Kd: 493 nM

## CUUUUGUGAGGAUAUUAGUAGUAAAUGAUUAAAAUUAUUACUGAGAAGGCACAUGAGGAUCACCCAUGUUCCUC
[1]
  apparent Kd: 45.1 nM
[2]
  apparent Kd: 655 nM

## CUUUUGUGAGGAUAUUAGUAGUAAAUUAAUAAAAUUACUACUGAGAAGGCACAUGAGGAUCACCCAUGUUCCUC
[1]
  apparent Kd: 30.8 nM
[2]
  apparent Kd: 190 nM

## CUUUUGUGAGGAUAUUAGUAGUUUAUAAUUGGUGUUAUUACUGAGAAGGCACAUGAGGAUCACCCAUGUACAAC
[1]
  apparent Kd: 47.9 nM
[2]
  apparent Kd: 181 nM

## GAAAACGGAGAGGAUAUUUGAGAUCAAAGCUCCAAAGAAGGCUCCACAUGAGGAUCACCCAUGUGGUCUUCAAU
[1]
  apparent Kd: 14.6 nM
[2]
  apparent Kd: 107 nM

## GAAAAGUCAGGAUAUGCAGAUAAAAAAACGAAAAAAAAUCUGCAGAAGGGACAUGAGGAUCACCCAUGUAAAAG
[1]
  apparent Kd: 35.3 nM
[2]
  apparent Kd: 74.6 nM

Reference: the EternaBench riboswitch data
